Measurements gathered from unrelated publications.
Each line is one published result; the experiments were not run side by side.
Target: Rhodopsin kinase GRK1 (GRK1, Homo sapiens, UniProt Q15835)
Sequence (Q15835 1-563, as in one of the studies): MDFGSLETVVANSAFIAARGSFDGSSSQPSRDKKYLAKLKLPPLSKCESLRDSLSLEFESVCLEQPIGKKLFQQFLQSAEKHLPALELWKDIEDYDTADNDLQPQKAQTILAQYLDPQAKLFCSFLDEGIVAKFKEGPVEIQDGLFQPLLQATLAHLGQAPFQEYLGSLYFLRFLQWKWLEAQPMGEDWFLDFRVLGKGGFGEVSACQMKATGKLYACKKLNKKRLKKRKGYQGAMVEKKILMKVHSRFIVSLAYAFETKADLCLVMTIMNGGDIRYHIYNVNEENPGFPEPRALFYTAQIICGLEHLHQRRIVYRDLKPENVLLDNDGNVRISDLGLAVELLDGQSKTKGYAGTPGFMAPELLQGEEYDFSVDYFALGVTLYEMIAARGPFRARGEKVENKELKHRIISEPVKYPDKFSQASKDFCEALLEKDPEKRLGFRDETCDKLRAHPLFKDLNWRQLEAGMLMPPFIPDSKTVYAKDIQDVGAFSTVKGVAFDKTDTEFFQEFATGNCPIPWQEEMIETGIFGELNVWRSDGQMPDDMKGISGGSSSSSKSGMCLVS

| test | setting | measurement | result | SMILES |
| --- | --- | --- | --- | --- |
| binding | 1 µM | remaining binding | 95% | COc1ccc2[nH]c3c4[nH]c5ccc(OC)cc5c4c4c(c3c2c1)C(=O)NC4=O |
| binding | 0.1 µM | remaining binding | 94% | C1=C/COCc2cc(ccc2OCCN2CCCC2)Nc2nccc(n2)-c2cccc(c2)COC/1 |
| binding | 1 µM | remaining binding | 98% | COc1ccc2oc(-c3ccc4nc(N)oc4c3)c/c(=N\c3ccccc3NC(=O)CCN)c2c1 |
| cell-free assay | 1 µM | remaining signal | 100% | C[C@H]1CC[C@H](n2c3cnccc3c3cnc(Nc4ccc5c(n4)CCN(C(=O)CO)C5)nc32)CC1 |
| enzyme activity, inhibitor | 1 µM | inhibition | 34% | C=CC(=O)N1CCC([C@@H]2CCNc3c(C(N)=O)c(-c4ccc(Oc5ccccc5)cc4)nn32)CC1 |
| binding, competition with immobilised ligand | 0.5 µM | remaining binding | 96% | CCCCC(=O)Nc1ccc(-c2ccc3ncn(CCC)c(=O)c3c2)cn1 |
| enzyme activity, inhibitor | 1 µM | inhibition | 94% | CO[C@@H]1[C@H](N(C)C(=O)c2ccccc2)C[C@H]2O[C@]1(C)n1c3ccccc3c3c4c(c5c6ccccc6n2c5c31)C(=O)NC4 |
| enzyme activity, inhibitor | 1 µM | activity vs control | 112% | CC(C)S(=O)(=O)c1ccc2nccc(Nc3ccc4sc(C5CCCC5)nc4c3)c2c1 |
